Measured values: ChEMBL document CHEMBL3046448, “Design and syntheses of novel phthalazin-1(2H)-one derivatives as acetohydroxyacid synthase inhibitors” (J Agric Food Chem, 2006)

system: Chenopodium album; assay: Herbicidal activity against Chenopodium album assessed as growth inhibition at 150 g ai/ha applied as post-emergence treatment under green house conditions measured 15 days post compound treatment; type: functional; settings: 360 h, read-out: GI
Method in brief: (§1)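 Post-emergence spray on pot-grown dicot weeds at the two-leaf stage in a greenhouse. Clay soil: pH 6.5, 1.6% organic matter, 37.3% clay, CEC 12.1 cmol/kg. Formulation: 100 g/L DMF/TW-80 emulsified concentrate, water-diluted to 150 g ai/ha. Untreated and DMF solvent controls. Visual inhibition rating at 15 days: ++ >80%, + 50-80%, − <50%.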

| SMILES | inhibition of growth at 150 g/ha |
| --- | --- |
| CCn1nc(C)c2cccc(Oc3nc(OC)cc(OC)n3)c2c1=O | 50% |
| COc1cc(OC)nc(Oc2cccc3c(C)nn(Cc4ccccc4)c(=O)c23)n1 | < 50% |
| COc1cc(OC)nc(Oc2cccc3c(C)n[nH]c(=O)c23)n1 | 50% |
| C=CCn1nc(C)c2cccc(Oc3nc(OC)cc(OC)n3)c2c1=O | 50% |
| CCOC(=O)Cn1nc(C)c2cccc(Oc3nc(OC)cc(OC)n3)c2c1=O | 50% |

system: Amaranthus retroflexus; assay: Herbicidal activity against Amaranthus retroflexus assessed as growth inhibition at 150 g ai/ha applied as post-emergence treatment under green house conditions measured 15 days post compound treatment; type: functional; settings: 360 h, read-out: GI; method in brief: as §1

| SMILES | inhibition of growth at 150 g/ha |
| --- | --- |
| CCn1nc(C)c2cccc(Oc3nc(OC)cc(OC)n3)c2c1=O | > 80% |
| COc1cc(OC)nc(Oc2cccc3c(C)nn(Cc4ccccc4)c(=O)c23)n1 | < 50% |
| COc1cc(OC)nc(Oc2cccc3c(C)n[nH]c(=O)c23)n1 | > 80% |
| C=CCn1nc(C)c2cccc(Oc3nc(OC)cc(OC)n3)c2c1=O | > 80% |
| CCOC(=O)Cn1nc(C)c2cccc(Oc3nc(OC)cc(OC)n3)c2c1=O | > 80% |

system: Brassica juncea; assay: Herbicidal activity against Brassica juncea assessed as growth inhibition at 150 g ai/ha applied as post-emergence treatment under green house conditions measured 15 days post compound treatment; type: functional; settings: 360 h, read-out: GI; method in brief: as §1

| SMILES | inhibition of growth at 150 g/ha |
| --- | --- |
| CCn1nc(C)c2cccc(Oc3nc(OC)cc(OC)n3)c2c1=O | < 50% |
| COc1cc(OC)nc(Oc2cccc3c(C)nn(Cc4ccccc4)c(=O)c23)n1 | < 50% |
| COc1cc(OC)nc(Oc2cccc3c(C)n[nH]c(=O)c23)n1 | < 50% |
| C=CCn1nc(C)c2cccc(Oc3nc(OC)cc(OC)n3)c2c1=O | < 50% |
| CCOC(=O)Cn1nc(C)c2cccc(Oc3nc(OC)cc(OC)n3)c2c1=O | < 50% |

system: Setaria viridis; assay: Herbicidal activity against Setaria viridis (green foxtail) assessed as growth inhibition at 150 g ai/ha applied as post-emergence treatment under green house conditions measured 15 days post compound treatment; type: functional; settings: 360 h, read-out: GI
Method in brief: (§2)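 Monocot weeds grown in pots in a greenhouse and sprayed post-emergence at the one-leaf stage. Clay soil: pH 6.5, 1.6% organic matter, 37.3% clay, CEC 12.1 cmol/kg. Formulation: 100 g/L emulsified concentrate (DMF, TW-80) diluted with water to 150 g ai/ha. Untreated and DMF controls included. Growth inhibition scored visually after 15 days: ++ >80%, + 50-80%, − <50%.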

| SMILES | inhibition of growth at 150 g/ha |
| --- | --- |
| CCn1nc(C)c2cccc(Oc3nc(OC)cc(OC)n3)c2c1=O | > 80% |
| COc1cc(OC)nc(Oc2cccc3c(C)nn(Cc4ccccc4)c(=O)c23)n1 | < 50% |
| COc1cc(OC)nc(Oc2cccc3c(C)n[nH]c(=O)c23)n1 | > 80% |
| C=CCn1nc(C)c2cccc(Oc3nc(OC)cc(OC)n3)c2c1=O | > 80% |
| CCOC(=O)Cn1nc(C)c2cccc(Oc3nc(OC)cc(OC)n3)c2c1=O | > 80% |

system: Digitaria sanguinalis; assay: Herbicidal activity against Digitaria sanguinalis (hairy crabgrass) assessed as growth inhibition at 150 g ai/ha applied as post-emergence treatment under green house conditions measured 15 days post compound treatment; type: functional; settings: 360 h, read-out: GI; method in brief: as §2

| SMILES | inhibition of growth at 150 g/ha |
| --- | --- |
| CCn1nc(C)c2cccc(Oc3nc(OC)cc(OC)n3)c2c1=O | > 80% |
| COc1cc(OC)nc(Oc2cccc3c(C)nn(Cc4ccccc4)c(=O)c23)n1 | < 50% |
| COc1cc(OC)nc(Oc2cccc3c(C)n[nH]c(=O)c23)n1 | > 80% |
| C=CCn1nc(C)c2cccc(Oc3nc(OC)cc(OC)n3)c2c1=O | 50% |
| CCOC(=O)Cn1nc(C)c2cccc(Oc3nc(OC)cc(OC)n3)c2c1=O | 50% |

system: Amaranthus retroflexus; assay: Herbicidal activity against Amaranthus retroflexus assessed as growth inhibition at 150 g ai/ha applied as pre-emergence treatment 24 hr after weeds seeds sowing under green house conditions measured 15 days post compound treatment; type: functional; settings: read-out: GI
Method in brief: (§3)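 Pre-emergence spray applied 24 h after sowing weeds in pots in a greenhouse. Clay soil: pH 6.5, 1.6% organic matter, 37.3% clay, CEC 12.1 cmol/kg. Formulation: 100 g/L emulsified concentrate (DMF solvent, TW-80 emulsifier) diluted with water to 150 g ai/ha. Untreated and DMF-treated controls. Growth inhibition judged visually at 15 days: ++ >80%, + 50-80%, − <50%.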

| SMILES | inhibition of growth at 150 g/ha |
| --- | --- |
| CCn1nc(C)c2cccc(Oc3nc(OC)cc(OC)n3)c2c1=O | < 50% |
| COc1cc(OC)nc(Oc2cccc3c(C)nn(Cc4ccccc4)c(=O)c23)n1 | < 50% |
| COc1cc(OC)nc(Oc2cccc3c(C)n[nH]c(=O)c23)n1 | < 50% |
| C=CCn1nc(C)c2cccc(Oc3nc(OC)cc(OC)n3)c2c1=O | < 50% |
| CCOC(=O)Cn1nc(C)c2cccc(Oc3nc(OC)cc(OC)n3)c2c1=O | < 50% |

system: Brassica juncea; assay: Herbicidal activity against Brassica juncea assessed as growth inhibition at 150 g ai/ha applied as pre-emergence treatment 24 hr after weeds seeds sowing under green house conditions measured 15 days post compound treatment; type: functional; settings: read-out: GI; method in brief: as §3

| SMILES | inhibition of growth at 150 g/ha |
| --- | --- |
| CCn1nc(C)c2cccc(Oc3nc(OC)cc(OC)n3)c2c1=O | < 50% |
| COc1cc(OC)nc(Oc2cccc3c(C)nn(Cc4ccccc4)c(=O)c23)n1 | < 50% |
| COc1cc(OC)nc(Oc2cccc3c(C)n[nH]c(=O)c23)n1 | < 50% |
| C=CCn1nc(C)c2cccc(Oc3nc(OC)cc(OC)n3)c2c1=O | < 50% |
| CCOC(=O)Cn1nc(C)c2cccc(Oc3nc(OC)cc(OC)n3)c2c1=O | < 50% |

system: Setaria viridis; assay: Herbicidal activity against Setaria viridis (green foxtail) assessed as growth inhibition at 150 g ai/ha applied as pre-emergence treatment 24 hr after weeds seeds sowing under green house conditions measured 15 days post compound treatment; type: functional; settings: read-out: GI; method in brief: as §3

| SMILES | inhibition of growth at 150 g/ha |
| --- | --- |
| CCn1nc(C)c2cccc(Oc3nc(OC)cc(OC)n3)c2c1=O | < 50% |
| COc1cc(OC)nc(Oc2cccc3c(C)nn(Cc4ccccc4)c(=O)c23)n1 | < 50% |
| COc1cc(OC)nc(Oc2cccc3c(C)n[nH]c(=O)c23)n1 | < 50% |
| C=CCn1nc(C)c2cccc(Oc3nc(OC)cc(OC)n3)c2c1=O | < 50% |
| CCOC(=O)Cn1nc(C)c2cccc(Oc3nc(OC)cc(OC)n3)c2c1=O | < 50% |

system: Digitaria sanguinalis; assay: Herbicidal activity against Digitaria sanguinalis (hairy crabgrass) assessed as growth inhibition at 150 g ai/ha applied as pre-emergence treatment 24 hr after weeds seeds sowing under green house conditions measured 15 days post compound treatment; type: functional; settings: read-out: GI; method in brief: as §3

| SMILES | inhibition of growth at 150 g/ha |
| --- | --- |
| CCn1nc(C)c2cccc(Oc3nc(OC)cc(OC)n3)c2c1=O | < 50% |
| COc1cc(OC)nc(Oc2cccc3c(C)nn(Cc4ccccc4)c(=O)c23)n1 | < 50% |
| COc1cc(OC)nc(Oc2cccc3c(C)n[nH]c(=O)c23)n1 | < 50% |
| C=CCn1nc(C)c2cccc(Oc3nc(OC)cc(OC)n3)c2c1=O | < 50% |
| CCOC(=O)Cn1nc(C)c2cccc(Oc3nc(OC)cc(OC)n3)c2c1=O | < 50% |

system: Echinochloa crus-galli; assay: Herbicidal activity against Echinochloa crus-galli (barnyard grass) assessed as growth inhibition at 150 g ai/ha applied as post-emergence treatment under green house conditions measured 15 days post compound treatment; type: functional; settings: 360 h, read-out: GI; method in brief: as §2

| SMILES | inhibition of growth at 150 g/ha |
| --- | --- |
| CCn1nc(C)c2cccc(Oc3nc(OC)cc(OC)n3)c2c1=O | > 80% |
| COc1cc(OC)nc(Oc2cccc3c(C)nn(Cc4ccccc4)c(=O)c23)n1 | < 50% |
| COc1cc(OC)nc(Oc2cccc3c(C)n[nH]c(=O)c23)n1 | > 80% |
| C=CCn1nc(C)c2cccc(Oc3nc(OC)cc(OC)n3)c2c1=O | > 80% |
| CCOC(=O)Cn1nc(C)c2cccc(Oc3nc(OC)cc(OC)n3)c2c1=O | > 80% |

system: Chenopodium album; assay: Herbicidal activity against Chenopodium album assessed as growth inhibition at 150 g ai/ha applied as pre-emergence treatment 24 hr after weeds seeds sowing under green house conditions measured 15 days post compound treatment; type: functional; settings: read-out: GI; method in brief: as §3

| SMILES | inhibition of growth at 150 g/ha |
| --- | --- |
| CCn1nc(C)c2cccc(Oc3nc(OC)cc(OC)n3)c2c1=O | < 50% |
| COc1cc(OC)nc(Oc2cccc3c(C)nn(Cc4ccccc4)c(=O)c23)n1 | < 50% |
| COc1cc(OC)nc(Oc2cccc3c(C)n[nH]c(=O)c23)n1 | < 50% |
| C=CCn1nc(C)c2cccc(Oc3nc(OC)cc(OC)n3)c2c1=O | < 50% |
| CCOC(=O)Cn1nc(C)c2cccc(Oc3nc(OC)cc(OC)n3)c2c1=O | < 50% |

system: Echinochloa crus-galli; assay: Herbicidal activity against Echinochloa crus-galli (barnyard grass) assessed as growth inhibition at 150 g ai/ha applied as pre-emergence treatment 24 hr after weeds seeds sowing under green house conditions measured 15 days post compound treatment; type: functional; settings: read-out: GI; method in brief: as §3

| SMILES | inhibition of growth at 150 g/ha |
| --- | --- |
| CCn1nc(C)c2cccc(Oc3nc(OC)cc(OC)n3)c2c1=O | < 50% |
| COc1cc(OC)nc(Oc2cccc3c(C)nn(Cc4ccccc4)c(=O)c23)n1 | < 50% |
| COc1cc(OC)nc(Oc2cccc3c(C)n[nH]c(=O)c23)n1 | < 50% |
| C=CCn1nc(C)c2cccc(Oc3nc(OC)cc(OC)n3)c2c1=O | < 50% |
| CCOC(=O)Cn1nc(C)c2cccc(Oc3nc(OC)cc(OC)n3)c2c1=O | < 50% |

target: T1, Acetolactate synthase, chloroplastic (Arabidopsis thaliana, UniProt P17597); assay: Inhibition of wild type Arabidopsis thaliana acetohydroxyacid synthase; settings: not given
T1 sequence (P17597 whole entry): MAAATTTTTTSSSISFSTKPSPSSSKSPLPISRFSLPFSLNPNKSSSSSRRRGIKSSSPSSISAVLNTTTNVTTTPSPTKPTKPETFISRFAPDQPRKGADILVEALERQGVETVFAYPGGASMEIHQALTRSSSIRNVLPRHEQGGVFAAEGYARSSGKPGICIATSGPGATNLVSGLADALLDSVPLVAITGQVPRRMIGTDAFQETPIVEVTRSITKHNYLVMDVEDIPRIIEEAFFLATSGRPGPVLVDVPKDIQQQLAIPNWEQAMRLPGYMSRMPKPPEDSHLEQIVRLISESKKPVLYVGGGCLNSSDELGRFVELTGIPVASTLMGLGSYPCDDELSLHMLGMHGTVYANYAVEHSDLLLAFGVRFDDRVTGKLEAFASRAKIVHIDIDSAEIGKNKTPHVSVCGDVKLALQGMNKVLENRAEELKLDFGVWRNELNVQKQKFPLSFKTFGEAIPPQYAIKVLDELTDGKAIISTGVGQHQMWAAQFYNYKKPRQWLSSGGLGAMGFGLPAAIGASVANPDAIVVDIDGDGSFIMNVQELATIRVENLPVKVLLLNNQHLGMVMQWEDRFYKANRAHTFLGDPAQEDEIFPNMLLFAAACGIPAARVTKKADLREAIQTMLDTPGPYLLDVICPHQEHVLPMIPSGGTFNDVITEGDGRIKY

| SMILES | Ki |
| --- | --- |
| CCn1nc(C)c2cccc(Oc3nc(OC)cc(OC)n3)c2c1=O | 1680 µM |
| COc1cc(OC)nc(Oc2cccc3c(C)nn(Cc4ccccc4)c(=O)c23)n1 | 822 µM |
| COc1cc(OC)nc(Oc2cccc3c(C)n[nH]c(=O)c23)n1 | 789 µM |
| C=CCn1nc(C)c2cccc(Oc3nc(OC)cc(OC)n3)c2c1=O | 5250 µM |
| CCOC(=O)Cn1nc(C)c2cccc(Oc3nc(OC)cc(OC)n3)c2c1=O | 557 µM |
